Screening data (PubChem)
PostGolgi ctrl = inhibits growth of the yeast control strain; inhibition, % at 10 µM; hit rate 5% among 98,000; efflux-deficient yeast background strain, growth absorbance A615, 16 h
PostGolgi yeast = growth inhibition of a yeast mutant, post-Golgi transport screen. post-Golgi transport phenotypic cell assay. inhibition, % at 10 µM. hit rate 0.9% among 98,000. AID 739;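 further: yeast cells grown in 1536-well plates; yeast grown about 18 h at 30C before absorbance read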
Cav32 inh = inhibitors of human Cav3.2 T-type calcium channel. B-score at 10 µM. AID 449739. Cav3.2-expressing cells, Fluo-4 calcium fluorescence FDSS; hits give low values. O95180. hit rate 4% among 100,000;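 active means single-dose well whose peak fluorescence ratio is a statistical outlier from its plate by either plate-standardised score or position-corrected B-score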
E coli WT exp = E. coli BW25113 growth inhibition, expanded screen. OD600 absorbance. growth inhibition, % at 100 µM. hit rate 0.15% among 98,000. AID 710;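 active means growth inhibition above about 50% at one test dose, limit read from the data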;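 further: growth measured after 20 h incubation at 37 °C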
Ecoli tolC = growth inhibitors of E. coli BW25113 tolC mutant. AID 573. growth inhibition, % at 10 µM (by protocol). hit rate 2.2% among 65,000. OD615;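 active means growth inhibition at or above a cutoff equal to the mean over every tested compound plus 3 SD, cut at about 60% in these data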;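 further: growth measured after 20 h incubation at 37 °C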
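Test system: E. coli BW25113 ΔtolC::kan bacteria; incubation: 37 °C, 20 h exposure; medium: LB broth supplemented with 50 µg/mL kanamycin; read-out basis: percent growth inhibition; signal: A615 absorbance measurement; compound: 10 µM final, single dose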
Each line names hits and unclear results; the compound was inactive in the other large screens. The list is not random: actives were taken first. Their share in the collection is about 8.4%. Unless noted, no stated cut-off is given here; in the data, active means inhibition above about 30%; inactive means the rest.

CCCSC(=O)N(CC)CC(=O)Nc1c(CC)cccc1CC	none (no result: Ecoli tolC)
CN(C)c1ccc(C=Nc2ccccc2)cc1	none (no result: Ecoli tolC)
Cc1sc(NC(=O)C2CCCCC2C(=O)O)c(C(N)=O)c1C (configuration not stated)	Cav32 inh -4.2 (no result: Ecoli tolC)
O=[N+]([O-])c1ccc(N/N=C/c2c[nH]c3ccccc23)c(S(=O)(=O)Nc2ccc(Cl)cc2)c1	PostGolgi yeast 86.5 (no result: Cav32 inh, Ecoli tolC)
CCCN1Cc2cccc(C(=O)Nc3ccc4c(c3)OCCO4)c2C1=O	PostGolgi ctrl 36
O=C(O)c1cccc2c1C(=O)N(Cc1ccncc1)C2	PostGolgi ctrl 35
C[C@H](NC(=O)Cn1cncn1)c1ccccc1	none (no result: Ecoli tolC)
Cc1ccc(SCc2[nH]nc3c2C2(CCSCC2)C(C#N)=C(N)O3)cc1	none
Cc1ccccc1NC(=O)c1csc2c1CCCC2	none (no result: Ecoli tolC)
CCOC(=O)c1cnn2c(C)cc(-c3ccccc3)nc12	none
CCc1nnc(NC(=O)CSc2nnc(Cc3ccccc3)n2-c2ccccc2)s1	Cav32 inh -4.5
C[C@H]1COc2c(N3CCN(C)CC3)c(F)cc3c(=O)c(C(=O)O)cn1c23	none (no result: PostGolgi ctrl, PostGolgi yeast, E coli WT exp, Ecoli tolC)
CCOc1ccc(-c2[nH]ncc2-c2ccc(OC)c(OC)c2)c(O)c1	none
Cc1nc2ncnn2c(C)c1CCC(=O)Oc1ccccc1	none
CCCCCn1c(SCC#N)nc2cc(C(=O)NC3CCCCC3)ccc2c1=O	none (no result: PostGolgi ctrl, PostGolgi yeast, Cav32 inh, E coli WT exp)
COc1ccc(OCc2nc(N)nc(Nc3cccc(C)c3C)n2)cc1	none
Cc1ccccc1NC(NC(=O)c1cccs1)C(Cl)(Cl)Cl (configuration not stated)	Cav32 inh -5.9 (no result: Ecoli tolC)
CCCN(CCC)C(=O)CSc1nc2ccccc2c(=O)n1C1CCCC1	Cav32 inh -5.6, Ecoli tolC 77
CC1=CCC(C(=O)O)(C(=O)N/N=C/c2cccs2)C(c2ccc([N+](=O)[O-])cc2)C1 (configuration not stated)	PostGolgi ctrl 65.3 (no result: Ecoli tolC)
CCOC(=O)Cc1csc(NC(=O)c2c(O)c3ccccc3n(CC(C)C)c2=O)n1	PostGolgi ctrl 32 (no result: Ecoli tolC)
S=c1nc(-c2cccc(Br)c2)[nH][nH]1	none
CC(c1nnc(SCn2nnc3ccccc3c2=O)n1-c1ccc(Cl)cc1)N(C)C (configuration not stated)	PostGolgi yeast 67
CC1CC(NC(=O)Cc2ccc(Br)cc2)CC(C)(C)C1 (configuration not stated)	Cav32 inh -7.4 (no result: PostGolgi ctrl, PostGolgi yeast, E coli WT exp, Ecoli tolC)
CCCn1c2ccccc2c2nnc(SCC(=O)OCC)nc21	PostGolgi ctrl 39.3
Cc1c(/C=C(\C#N)c2nn(-c3ccccc3)c(N)c2C#N)c2ccccc2n1Cc1ccc(F)cc1	none (no result: Cav32 inh, Ecoli tolC)
Cc1cc(C)c2[nH]c(=O)c(C(c3nnnn3Cc3ccc4c(c3)OCO4)N3CCC(C)CC3)cc2c1 (configuration not stated)	PostGolgi ctrl 33
O=C(Cn1c(=O)sc2ccccc21)Nc1ccccc1C(=O)O	none
CCOc1ccc(-c2nc(N)ncc2Oc2cccc(OC)c2)c(O)c1	none (no result: Ecoli tolC)
O=C(Nc1cccc(C(F)(F)F)c1)c1ccc2nc(-c3ccco3)c(-c3ccco3)nc2c1	Cav32 inh -4.8 (no result: Ecoli tolC)
CCn1c(SCC(=O)Nc2nc(-c3ccc(C)cc3)cs2)nnc1-c1ccccc1O	PostGolgi ctrl 76, PostGolgi yeast 69, Ecoli tolC 84
Cc1cc(N2CCN(c3ccccc3)CC2)n2cc(-c3ccccc3)nc2n1	none (no result: Ecoli tolC)
CCCCSc1nnc(-c2cc(Br)ccc2N)c(=O)[nH]1	PostGolgi ctrl 35.7
O=C(c1ccc2c(=O)n3c(nc2c1)CCCCC3)N1CCN(C(c2ccccc2)c2ccccc2)CC1	Cav32 inh -4.8 (no result: Ecoli tolC)
CCOc1ccc(Br)cc1C1C(C(=O)OC)=C(N)Oc2cc(N(C)C)ccc21 (configuration not stated)	PostGolgi ctrl 31 (no result: Ecoli tolC)
COC(=O)[C@H]1C[C@H]1[C@@H](NC(=O)c1ccc[nH]1)c1ccccc1	none (no result: PostGolgi ctrl, PostGolgi yeast, E coli WT exp, Ecoli tolC)
Cc1ccc2cc(CN(Cc3ccco3)C(=O)c3ccccc3)c(=O)[nH]c2c1C	none
CC(C)(C)N1OC2CC1c1nc3ccccc3n1C2 (configuration not stated)	none (no result: PostGolgi ctrl, PostGolgi yeast, E coli WT exp, Ecoli tolC)
COc1ccc(Cn2nnnc2C(c2cc3cccc(C)c3[nH]c2=O)N2CCOCC2)cc1 (configuration not stated)	PostGolgi ctrl 34
COc1cccc(N2CC(C(=O)NC3CCCCC3)CC2=O)c1 (configuration not stated)	none
O=C(Nc1nc(-c2cccs2)cs1)c1ccc(Cl)s1	PostGolgi yeast 32, Cav32 inh -4.1, Ecoli tolC 96
O=C(Nc1cccc(Cl)c1)c1ccc2c(=O)n3c(nc2c1)CCCCC3	Cav32 inh -5.7
CC(C)CC(=O)N1CCN(S(=O)(=O)c2ccc(F)cc2)CC1	PostGolgi ctrl 39
CCOc1nc(NCc2ccco2)nc(Nc2ccc(OC)cc2)n1	none
Cn1c(SCC(=O)N2CCOCC2)nnc1-c1cnccn1	none
Cn1c(SCC(=O)NCCc2ccccc2)nnc1-c1ccco1	none (no result: Ecoli tolC)
CC[n+]1c(/C=C/C=C/N(C(C)=O)c2ccccc2)sc2ccccc21	Cav32 inh -4.6 (no result: Ecoli tolC)
COc1ccccc1N1CCN(C(=O)c2c(C)cc(=O)oc2C)CC1	none
CCc1cc2c(=O)c(-c3nc4ccccc4n3C)c(C)oc2c(CN(CC)CC)c1O	PostGolgi ctrl 35 (no result: Ecoli tolC)
CCNC(=O)Cc1ccc(NS(=O)(=O)c2ccc(F)cc2)cc1	none
CN(C)c1ncc(S(=O)(=O)c2ccc(Cl)cc2)c(-c2ccc(Cl)cc2Cl)n1	PostGolgi ctrl 49 (no result: Cav32 inh, Ecoli tolC)
CCC(=O)N1CCc2cc(S(=O)(=O)CCC(=O)Nc3c(C)n(C)n(-c4ccccc4)c3=O)ccc21	none (no result: PostGolgi ctrl, PostGolgi yeast, Cav32 inh, E coli WT exp)
O=C(Cn1cnc2c(cnn2-c2ccc(F)cc2)c1=O)N1CCN(c2ccccc2F)CC1	none
Cc1ccccc1NC(=O)c1sc2nc3c(c(-c4ccco4)c2c1N)CCCC3	Cav32 inh -4.2 (no result: Ecoli tolC)
CCCCOc1ccc(/C=N/NC(=S)Nc2cc(C)ccc2C)cc1	none (no result: Ecoli tolC)
CCc1cc2cc3c(cc2nc1SCC(=O)Nc1cc(C)on1)OCO3	none
CNS(=O)(=O)c1cccc(C(=O)Nc2cccnc2)c1	PostGolgi ctrl 34 (no result: Ecoli tolC)
O=C(CSc1nnc(-c2cccs2)n1-c1cccc(Cl)c1)c1cccc2c1OCCO2	none (no result: Ecoli tolC)
CCOC(=O)CN(C(=O)CSc1nnc(CNc2ccc(C)cc2C)o1)c1ccccc1	none
COc1ccccc1N1CCN(C(=O)c2cc(-c3ccco3)on2)CC1	none
CCOc1ccc2c(c1)-c1c(ssc1=S)C(C)(C)N2	PostGolgi ctrl 31 (no result: Ecoli tolC)
CC(C)Oc1ccc(Cn2c(=O)sc3ccccc32)cc1	none (no result: PostGolgi ctrl, PostGolgi yeast, E coli WT exp, Ecoli tolC)
